From PubChem
RanGTP-Impb inh: inhibitors of RanGTP-importin-beta interaction, primary screen, biochemical, FRET, CFP-Ran, YFP-importin-beta, homogeneous; cell-free CFP-Ran/YFP-importin-beta FRET ratio; inhibition, % (no concentration beside the values); 1.1% of 300,000 active; AID 2216;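 active = more than half of the replicate wells show a fall in the fluorescence ratio signal beyond about 16%, limit read from the data, passing the limit was not always enough; inconclusive = exactly half of the replicate wells pass the set limit; inactive = fewer than half of replicates pass the limit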
Hck-Nef inh: human Hck-Nef kinase inhibition | AID 463187 | inhibition, % at 20 µM | Recombinant Hck-YEEI plus Nef, Z-Lyte FRET kinase assay | P08631 | 0.68% of 220,000 active;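 active = Hck-Nef kinase inhibition above about 50%, limit read from the data; inactive = inhibition below that limit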
CaV13 ICDI inh: Primary screen for inhibitors of IQ motif and Ca2+-dependent inactivation inhibitor domain binding in CACNA1D, Förster resonance energy transfer in living cells, …. inhibition, % at 12.3 µM. HEK cells, CFP/YFP FRET ICDI-IQ, plate reader, 10 min; percent FRET-ratio fall versus neutral wells. 0.098% of 340,000 active;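 active = mean replicate inhibition of at least 30% and at least 1% of replicates passing that level; inconclusive = only one of the two criteria is met; inactive = neither criterion is met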
Runt-CBFb FRET: Runt domain-CBFb interaction inhibition. Q01196+Q13951. Cerulean-Runt/Venus-CBFb FRET ratio 530/480, 1 h. inhibition, % at 20 µM. 0.46% of 220,000 active. AID 1496;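 active = inhibition over about 50% at 20 µM in the single-dose screen, limit read from the data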
Target sequence (Q01196 whole entry, looked up, the tested form may be a part): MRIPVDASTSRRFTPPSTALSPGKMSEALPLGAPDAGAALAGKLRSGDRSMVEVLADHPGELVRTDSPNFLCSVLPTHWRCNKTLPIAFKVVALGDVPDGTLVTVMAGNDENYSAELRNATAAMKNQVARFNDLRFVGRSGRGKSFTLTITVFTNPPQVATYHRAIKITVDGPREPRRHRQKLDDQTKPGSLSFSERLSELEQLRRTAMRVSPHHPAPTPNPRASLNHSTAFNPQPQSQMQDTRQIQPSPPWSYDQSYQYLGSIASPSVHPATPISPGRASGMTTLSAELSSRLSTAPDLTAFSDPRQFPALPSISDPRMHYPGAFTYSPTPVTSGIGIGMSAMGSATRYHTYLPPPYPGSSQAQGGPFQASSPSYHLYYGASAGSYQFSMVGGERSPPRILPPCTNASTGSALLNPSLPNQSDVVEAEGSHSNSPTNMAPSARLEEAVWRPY
Target sequence (Q13951 whole entry, looked up, the tested form may be a part): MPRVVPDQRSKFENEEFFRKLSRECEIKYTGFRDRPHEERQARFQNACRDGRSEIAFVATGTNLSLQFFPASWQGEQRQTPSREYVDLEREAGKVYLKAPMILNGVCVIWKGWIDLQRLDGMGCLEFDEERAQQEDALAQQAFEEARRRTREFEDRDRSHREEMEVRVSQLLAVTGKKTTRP
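test system = Cerulean-Runt domain fusion protein, energy donor | probe or stimulus = Venus-CBFb binding partner, 100 nM | incubation = two 1 h room-temperature incubations shielded from light | detection = fluorescence energy transfer, 422 nm excitation, 530/480 nm emission | measure = loss of energy transfer signal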
Runt-SMMHC FRET: inhibitors of human RUNX1 Runt domain binding to CBFb-SMMHC; Q01196+Q13951; Cerulean-Runt/Venus-CBFb-SMMHC FRET ratio 530/480, 1 h; inhibition, % at 20 µM; 0.74% of 220,000 active;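 active = mean inhibition across duplicate retests at 20 µM reaching about 50%, limit read from the data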;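 also: inhibitors lower the FRET ratio by blocking Runt binding to CBFb-SMMHC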
Numbers stand for hits; 0 = inactive; ? = inconclusive; - = not tested or not shown; + = active, no number. Sampled rows, rich in hits. Any-hit rate of the full collection: about 1.5%.

SMILES	RanGTP-Impb inh	Hck-Nef inh	CaV13 ICDI inh	Runt-CBFb FRET	Runt-SMMHC FRET
CCCn1c(NC(=O)c2ccccc2)nc2ccccc21	0	0	0	0	0
Cn1nnc(C(O)CNCc2ccc(Cl)cc2)n1 (stereo unspecified)	0	0	0	0	0
Cc1ccc(C(=O)Nn2c(N)c(S(=O)(=O)c3ccc(C)cc3)c3nc4ccccc4nc32)cc1	0	0	0	0	0
Cn1c(=O)c2c(nc(Br)n2CCSc2ncccn2)n(C)c1=O	25	0	0	0	0
COCCCNC(=O)CN1C(=O)c2ccccc2C1=O	0	0	0	0	0
COc1ccccc1Nc1cc2cc(Br)ccc2c(=O)[nH]1	34	-	0	-	-
CC(C)CNC(=S)N(CCCO)Cc1cc2cc3c(cc2[nH]c1=O)OCCO3	31.0	-	0	-	-
CCN1CCc2c(sc(NC(=O)c3ccc(S(=O)(=O)N4CCCCCC4)cc3)c2C(=O)NC)C1	57	-	0	-	-
CC(=O)c1c[nH]c2ccc(C)cc2c1=O	0	0	0	0	0
O=c1cc(N2CCN(Cc3ccccc3)CC2)[nH]c(=O)n1-c1cccc(C(F)(F)F)c1	41	0	-	0	0
Oc1ccc(-c2csc(Nc3ncccn3)n2)c(O)c1	?	0	0	0	0
Cc1nn(C)cc1/C=C/C(=O)c1ccccc1	0	0	0	0	0
COCCNC(=O)c1c(N)n(CCC2=CCCCC2)c2nc3ccccc3nc12	68.2	0	0	0	57.8
O=C/C(=C\Nc1ccc(S(=O)(=O)CCO)cc1)c1nc2cc(Cl)ccc2o1	22	0	0	0	0
CC(C)(C)C(=O)Oc1ccc2cc(-c3ccc4ccccc4n3)c(=O)oc2c1	28.1	0	0	0	59.5
COc1ccc2[nH]c(=O)cc(C(=O)O)c2c1	0	0	0	0	0
Cc1ccc(NC2=CC(=O)CC(C)(C)C2)cc1F	0	-	0	-	-
O=C(NC(Cc1ccccc1)C(=O)Oc1ccc2c(C(F)(F)F)cc(=O)oc2c1)OCc1ccccc1 (stereo unspecified)	37	0	-	0	81
O=C1C(=O)N(Cc2cccnc2)C(c2cccc([N+](=O)[O-])c2)/C1=C(/O)c1ccc2c(c1)OCO2 (stereo unspecified)	0	-	-	-	-
O=C(Cc1ccsc1)N1CCc2c([nH]c3ccccc23)C1c1ccccn1 (stereo unspecified)	29	0	0	0	0
O=C(CCC1CC(=O)Nc2ccccc21)NCc1ccccc1 (stereo unspecified)	0	0	0	0	0
O=C(CN(CCc1ccccc1)S(=O)(=O)c1ccc(Cl)cc1)N/N=C/c1ccccc1C(=O)O	20.4	0	0	0	0
Cn1cc(/C=C/C(=O)c2ccccc2)c2ccccc21	35.5	0	0	0	0
CCOC(=O)C1CCN(c2cc(=O)n(-c3ccccc3Cl)c(=O)[nH]2)CC1	59	0	-	0	0
COC(=O)c1c(NC(=O)c2ccc(S(=O)(=O)N3CCOCC3)cc2)sc2c1CCN(C)C2	-	0	0	0	0
SMILES	RanGTP-Impb inh	Hck-Nef inh	CaV13 ICDI inh	Runt-CBFb FRET	Runt-SMMHC FRET
CN1CCc2c(sc3nc(NCCO)n(-c4cccc(Cl)c4)c(=O)c23)C1	92	-	0	-	-
COC(=O)c1cc(-c2ccccc2)n[nH]1	0	0	0	0	0
N=c1c(S(=O)(=O)c2ccccc2)cc2c(=O)n3ccccc3nc2n1CCCN1CCOCC1	155	-	0	-	-
Cc1ccc(CN2CCSc3ccc(C(=O)NCc4ccccn4)cc32)cc1	0	0	0	0	0
Cn1c(-c2cc3ccc(OC(=O)C(C)(C)C)cc3oc2=O)nc2ccccc21	149.5	0	0	0	0
COc1ccc(C(=O)N=c2c(C#N)cc3c(=O)n4cccc(C)c4nc3n2Cc2ccco2)cc1	78	0	-	70	-
NC(N)=Nc1nc(-c2ccccc2)c2ccccc2n1	25.8	0	0	0	0
O=c1ccc2cc3c4c(c2o1)CCCN4CCC3	92	0	32	0	0
COc1ccc(/C=C2\N=C(c3ccccc3)N(c3ccc(C(=O)O)cc3)C2=O)cc1OC	26	0	0	0	0
CN(C)Cc1cc(C(C)(C)C)cc(C(C)(C)C)c1O	0	0	0	0	0
Oc1ccc(-c2nc3ccccc3s2)cc1	0	0	0	0	0
Cc1ccc(C)c(NC(=O)/C(C#N)=C/c2cn(CC(=O)NCc3ccco3)c3ccccc23)c1	98	0	0	0	0
Cc1ccc2c(CC(=O)N3CCN(S(=O)(=O)c4ccccc4)CC3)coc2c1	-	-	0	-	-
CCCOc1c(Br)cc(C2C3=C(CCCC3=O)N(CC)C3=C2C(=O)CCC3)cc1OC	95.8	0	0	93.7	89.6
COc1ccccc1CNC(=O)CN1C(=O)c2cccc(N)c2C1=O	27.5	-	0	-	-
C=CCNC(=S)N/N=C/c1cn(-c2ccccc2)nc1-c1ccc(OC)cc1	0	0	0	0	0
O=C1Nc2ccc(Br)cc2C12NNc1ccccc1O2 (stereo unspecified)	0	0	0	0	0
CCN(CCO)c1cc(Cl)nc(SC)n1	69	0	0	0	0
CCOC(=O)c1ccc(NS(=O)(=O)c2ccc3c(c2)oc(=O)n3C)cc1	0	0	0	0	0
CN1CCCC1CCNc1ccc2sc3ccccc3c(=O)c2c1 (stereo unspecified)	0	-	0	-	-
Cn1c(=O)c2nc(-c3ccccc3)c(-c3ccccc3)nc2n(C)c1=O	0	-	0	-	-
Cc1ccc(NS(=O)(=O)c2ccc(C3CCCCC3)cc2)cc1	0	0	0	0	0
Cc1cccc(CCNC(=O)c2cc(S(=O)(=O)N3CCCCC3)c[nH]2)c1	0	-	0	-	-
COC(=O)[C@@H]1[C@@H](C)N(Cc2ccccc2)C(=O)N[C@H]1c1cccc(C(F)(F)F)c1	0	0	0	0	0
COc1cccc(-c2nc(N3CCC(C)CC3)c3ccccc3n2)c1O	0	0	0	0	0
SMILES	RanGTP-Impb inh	Hck-Nef inh	CaV13 ICDI inh	Runt-CBFb FRET	Runt-SMMHC FRET
CCOc1ccc2nc(NCCCNS(=O)(=O)c3ccccc3)c(C#N)cc2c1	134.0	0	0	80.5	61.3
CCOC(=O)c1c(NC(=S)Nc2ccc(Cl)cc2)sc2c1CCN(C)C2	-	0	0	98	164
COc1cc(N2N=C(c3ccccc3)CC2c2ccccc2)c(C=O)cc1C=O (stereo unspecified)	31	-	0	-	-
O=C(CCc1nc2ccccc2c(=O)[nH]1)Nc1nnc(SCc2ccc(Cl)cc2)s1	0	-	0	-	-
CCN(CC)Cc1c(O)ccc2cc(-c3nc4ccccc4n3C)c(=O)oc12	131.6	-	0	-	-
CCN1/C(=C2/OC(=S)N(C)C2=O)Sc2ccccc21	-	0	0	0	0
Cc1cccc(NC(=S)N2CCCCC2c2cccnc2)c1C (stereo unspecified)	0	0	0	0	0
Cc1[nH]c(=O)[nH]c1C(=O)CCCCC(=O)OCC(=O)Nc1ccccn1	0	0	-	0	0
O=c1cc(N2CCN(Cc3ccccc3)CC2)[nH]c(=O)n1Cc1ccc(F)cc1	42	0	0	0	0
CC(C)Cc1cc(C(=O)N2CCN(c3ccc(F)cc3)CC2)no1	?	0	0	0	0
